# Compound activity from PubChem.
# SENP1 FRET inh – human SENP1 catalytic domain inhibitors, primary screen, biochemical, FRET, uHTS. Sentrin-specific protease 1 (Homo sapiens), Q9P0U3. recombinant SENP1 catalytic domain, CyPet-SUMO1-YPet FRET cleavage. inhibition, % at 10 µM. 360,000 compounds, 0.21% hits. AID 624204, 2012;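 active means inhibition at least 30% at 10 µM, raw YFP signal under a set limit, fluorescence ratio 0.5 to 1.5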
#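 Test system: hSENP1 catalytic domain, recombinant; Amount: 20 pM final SENP1 enzyme; Medium: Tris pH 8 buffer plus EDTA, NaCl, BME, BSA, NP40, catalase; Schedule: 50 min enzyme reaction, room temperature, light-protected; Technique: FRET fluorescence in CFP and YFP emission channels; Controls: no-enzyme wells low, DMSO-plus-enzyme wells high control.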
# SENP7 block – SENP7 protease inhibitors, primary screen, biochemical, luminescence, uHTS; Sentrin-specific protease 7 (Homo sapiens), Q9BQF6; recombinant SENP7, Z-RLRGG-aminoluciferin luminescence, 40 min; inhibition, % at 5 µM; 330,000 compounds, 1.5% hits;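 active means inhibition above about 50% at the single test dose, limit read from the data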
# Target sequence (Q9BQF6 706-1050 limits assumed): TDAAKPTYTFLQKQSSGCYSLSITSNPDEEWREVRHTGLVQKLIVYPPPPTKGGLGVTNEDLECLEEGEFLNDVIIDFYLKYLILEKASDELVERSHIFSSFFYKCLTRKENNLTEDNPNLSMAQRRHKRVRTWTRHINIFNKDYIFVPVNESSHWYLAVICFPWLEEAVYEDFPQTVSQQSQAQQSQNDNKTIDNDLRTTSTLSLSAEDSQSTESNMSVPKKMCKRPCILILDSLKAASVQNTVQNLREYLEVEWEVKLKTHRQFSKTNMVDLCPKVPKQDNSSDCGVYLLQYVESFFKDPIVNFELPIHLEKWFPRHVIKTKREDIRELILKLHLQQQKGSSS
# SENP8 block-1 – human SENP8 protease inhibitors, primary screen, biochemical, fluorescence, Nedd8 protein substrate, uHTS | Sentrin-specific protease 8 (Homo sapiens), Q96LD8 | recombinant SENP8 | inhibition, % at 20 µM | 360,000 compounds, 0.64% hits | AID 602440, 2012; in the data active means inhibition mostly above about 40%, no sharp cut-off; inactive means mostly below about 27%
# SENP8 block-2 – SENP8 protease inhibitors, primary screen, biochemical, luminescence | Sentrin-specific protease 8 (Homo sapiens), Q96LD8 | purified SENP8, Z-RLRGG-aminoluciferin cleavage | inhibition, % at 10 µM | 330,000 compounds, 1.2% hits | AID 2540, 2010; in the data active means inhibition above about 50%
# SENP6 inh – SENP6 protease inhibitors, primary screen, biochemical, luminescence, uHTS. inhibition, % at 10 µM. AID 2599, 2010. 330,000 compounds, 1.8% hits. Recombinant SENP6 catalytic domain, aminoluciferin luminescence. Sentrin-specific protease 6 (Homo sapiens), Q9GZR1;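 active means inhibition above about 50% at the single tested dose, limit read from the data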
# Platelet DG rel – inhibitors of platelet dense granule secretion, primary screen, cell-based, MLPCN, human platelets; 300,000 compounds, 0.22% hits; human platelet-rich plasma, SFLLRN dense granule ATP release, luminescence; AID 1663, 2009; inhibition, %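 (compounds screened at 7.5 µM in platelet-rich plasma)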;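 active means mean replicate score, as percent of positive control, at or above 50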
# Hits are given with their value; . = inactive; / = no result given. Hits are enriched below; roughly 2.6% of the tested compounds scored in any of these assays.
SMILES,SENP1 FRET inh,SENP7 block,SENP8 block-1,SENP8 block-2,SENP6 inh,Platelet DG rel
COc1cc([N+](=O)[O-])cc(/C=N/NC(=O)c2cc(C)nc3ccccc23)c1O,40.4,.,.,.,.,.
O=C(c1ccccc1)c1ccc(O)c(O)c1O,.,/,47,/,/,/
CCc1ccc2nc(SCC(=O)N3CCCCC3)c(C#N)cc2c1,.,.,.,.,.,.
CN(Cc1ccccc1)Cc1cc(=O)oc2ccc3ccccc3c12,.,/,.,/,/,/
Fc1ccccc1C1c2cccn2CCN1C(=S)Nc1ccc(Br)cc1 (stereo not drawn),.,.,.,.,.,.
O=C(O)c1cccc2c1C(=O)c1cc([N+](=O)[O-])cc([N+](=O)[O-])c1-2,.,/,44,/,/,/
Cc1cccc(-c2cc3nc(C)cc(C)n3n2)c1,.,78,.,54,.,.
N#Cc1c(N2CCN(c3ccc(F)cc3)CC2)nc(N)c2c(N)nc3c(c12)CC(=O)N3C1CC1,.,/,.,/,/,/
Cc1ccc2nc(SCC(=O)NCCCN3CCCC3=O)[nH]c2c1,.,.,.,.,.,/
O=C(COC(=O)c1ccc([N+](=O)[O-])o1)NC1CCCC1,.,.,40.1,.,.,/
O=Cc1cn(CC(=O)N2CCCCC2)c2ccccc12,.,.,.,.,.,.
CCOc1ccc(CCN2C(=S)N([C@@H](Cc3ccc(O)cc3)CN3CCC[C@@H]3CN3C(=S)NC[C@@H]3Cc3ccccc3)C[C@@H]2Cc2ccc(O)cc2)cc1,.,/,.,/,/,/
O=[N+]([O-])c1ccc(N=Nc2ccc(O)c3ccccc23)cc1,.,/,44.9,/,/,/
O=C(Nc1ccccc1O)c1ccc([N+](=O)[O-])cc1,.,.,.,.,.,.
O=C1C(NS(=O)(=O)c2cccs2)=C(N2CCN(c3ccccc3)CC2)C(=O)c2ccccc21,.,.,69,.,.,.
CCOC(=O)N1CCC(N2C(=O)c3ccc(C(=O)Nc4ccc(OC)c(OC)c4)cc3C2=O)CC1,.,.,12.8,.,.,.
Clc1ccc(OCc2nc(-c3ccncc3)no2)c(Br)c1,.,.,.,.,.,.
COc1ccc2ccccc2c1C1CC(=O)N2CN(C)CSC2=C1C#N (stereo not drawn),.,.,42,.,.,.
CCCCn1c2c(c(=N)c3ccccc31)CCC2,.,.,.,.,.,123
COC(=O)CCC(=O)OC1(C)C(=O)C2=CN(CCN3CCOCC3)C(c3ccc(OC)cc3)=CC2=C(Br)C1=O (stereo not drawn),/,.,/,.,52,.
COc1ccccc1Cn1c(/C=C/c2ccccc2)nc2ccccc21,.,.,.,.,.,.
CCOC1=C2CN(S(=O)(=O)c3ccc(C)cc3)C(c3cccc(Cl)c3)CC2N(S(=O)(=O)c2ccc(Cl)cc2)C(c2ccccc2)C1 (stereo not drawn),.,/,.,/,/,/
COc1cccc(/C=N/NC(=O)C(=O)Nc2ccccc2OC(F)(F)C(F)F)c1O,35,.,.,.,.,.
O=C(c1ccco1)[C@@H]1[C@@H]2C(=O)N(c3ccccc3)C(=O)[C@@H]2C2c3ccccc3C=CN21 (stereo partly drawn),.,.,.,64,87,.
CCN(C(=O)c1ccc(NC(C)=O)cc1)c1ccccc1,.,.,.,.,.,.
SMILES,SENP1 FRET inh,SENP7 block,SENP8 block-1,SENP8 block-2,SENP6 inh,Platelet DG rel
CC(C)C(=O)NC(=O)[C@@H]1CCCN1C(=O)/C=C/c1ccccc1,.,.,.,.,.,.
COc1ccc(Cn2c(O)c(C=Nc3ccccc3)c3ccccc3c2=O)cc1,.,.,.,.,.,.
COc1ccc2cc1Oc1ccc(cc1)CC1c3c(cc(OC)c4c3Oc3cc5c(cc3O4)CCNC5C2)CCN1C (stereo not drawn),.,.,45,.,.,.
CC1CCN(C(=O)Cn2c(=O)n(CCCC(=O)NCc3ccco3)c(=O)c3sccc32)CC1,.,.,.,.,.,.
CCCc1cc(C(=O)NC2CCCC2)no1,.,.,.,.,.,85.3
COc1ccc(-n2nc3c(N4CCC(C(=O)N5CCC(C)CC5)CC4)nnc(C)c3c2C)cc1,68,.,.,.,.,.
